HUVEC inhibit: human endothelial cell proliferation inhibition; HUVEC proliferation, CellTiter-Glo luminescence, 72 h; active compounds read low; actives 1.1% (n = 86,000); viability, % at 10 µM (by protocol);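 active = viability at or below 30%; inactive = viability above 30%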
Fibroblast inh: blocks proliferation of human lung fibroblasts; LL 47 human lung fibroblast viability, ATP luminescence; active compounds read low; viability, % at 10 µM; actives 1.1% (n = 85,000); AID 719;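 active = viability at or below 50% in the single dose screen; inactive = viability above 50%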;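 note: compound exposure lasted 72 h before the ATP readout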
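Material: human lung fibroblast line LL 47, low passage; Evaluation: viability percentage against median untreated-cell control; Buffer or medium: 15% FBS in IMEM; Incubation: 72 h compound exposure at 37 °C after overnight plating; Dosing: 0.1% DMSO in all compound wells; Measured by: CellTiter-Glo luminescence.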
HCT116 bCat-KO: beta-catenin-lacking colon tumor cell growth suppression | HCT116 beta-catenin knockout viability, CellTiter-Glo, 60 h; active compounds read low | viability, % at 10 µM | actives 1.5% (n = 140,000);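 active = viability at or under a set limit, the compound median less 4 SD, cut at about 6% in these data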
H69AR growth 86K: blocks growth of human H69AR lung tumor cells. H69AR lung tumor viability, ATP luminescence, 72 h; active compounds read low. viability, % at 10 µM. actives 6% (n = 85,000). AID 598;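 active = viability at or below 40%; inactive = viability above 40%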;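 note: multidrug resistant small cell line overexpressing MRP-1 efflux transporter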
PTEN del growth: suppresses growth of cells with PTEN deletion; HCT116 PTEN-null viability, CellTiter-Glo, 60 h; active compounds read low; actives 1.2% (n = 140,000); viability, % at 10 µM;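 active = viability at or below a set limit, 4 SD under the median of all tested compounds, cut at about 3.7% in these data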;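 note: PTEN knockout HCT116 line with beta catenin targeted HCT116 as companion control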
Numbers stand for hits; 0 = inactive; - = no result shown. This excerpt belongs to a sample that is enriched for hits.

SMILES | HUVEC inhibit | Fibroblast inh | HCT116 bCat-KO | H69AR growth 86K | PTEN del growth
Oc1cnc2ccccc2c1CN1CCOCC1 | 0 | 0 | 0 | 0 | 0
Cc1ccc2[nH]c3c(N4CCc5ccccc5C4)ncnc3c2c1 | 0 | 0 | 0 | 0 | 0
Cc1ccc(C(C(=O)NC2CCCC2)N(Cc2ccc3c(c2)OCO3)C(=O)Cc2cccs2)cc1 (stereo not drawn) | 0 | 0 | 0 | 0 | 0
COC(=O)c1ccc(C(=O)OC)c(NC(=O)CN2CCN(c3ccccc3)CC2)c1 | 0 | 0 | 0 | 16 | 0
CC1(C)Cc2c(c(N3CCOCC3)nc3snc(N)c23)CO1 | 0 | 3.5 | 1.9 | 0 | 1.9
O=C1/C(=C\c2cccnc2)Sc2ccccc21 | - | - | 0 | - | 0
Cc1cccc(Nc2nc(-c3ccc4c(c3)OCCO4)cs2)c1 | 0 | 0 | 0 | 22.1 | 0
CCCCSc1nc(C)cc(SCC(=O)N/N=C/c2cccc(OC)c2O)n1 | - | - | 5.3 | - | 0
CCOC(=O)c1c(CSc2ccccc2)n(C)c2cc(Br)c(OCC(O)CNC(CO)(CO)CO)cc12 (stereo not drawn) | - | - | 1.5 | - | 2.1
Cc1ccc(C(=O)CN2/C(=C(\O)c3ccccc3)C(=O)c3ccccc3S2(=O)=O)c(C)c1 | 0 | 0 | 0 | 23.7 | 0
Cc1cc(Nc2cccc([N+](=O)[O-])c2)n2c(nc3ccccc32)c1C#N | - | - | 3.4 | - | 0
CCc1cccc(CC)c1NC(=S)NCCc1c(C)[nH]c2ccc(C)cc12 | - | - | 0 | - | 2.6
CS(=O)(=O)N1CCN(c2ccc(NC(=O)c3ccc(-c4ccc(Cl)cc4)o3)cc2)CC1 | 0 | 0 | 0 | 29 | 0
COc1ccc(/C=C2\COc3ccccc3C2=O)cc1OC | - | - | 1.6 | - | 1.1
COC(=O)c1c(C)n(-c2ccc(OC)cc2)c2ccc(O)cc12 | 17.8 | 0 | 0 | 18.5 | 0
Cc1ccc(CN(Cc2ccco2)S(=O)(=O)c2ccc(S(=O)(=O)NCC3CCCO3)cc2)cc1 (stereo not drawn) | - | - | 0 | - | 0
CC(C)=CCC/C(C)=C/CC(C)(C)CNCCN1CCNCC1 | 1.5 | 1.7 | 1.1 | 0.6 | 1.2
Cc1sc2nc(SCC(=O)C(C)(C)C)n(Cc3ccco3)c(=O)c2c1C | 0 | 49.4 | 0 | 0 | 0
CCOc1cccc(C(=O)Nc2cccc(-c3nnc(-c4ccccc4)o3)c2)c1 | 0 | 0 | 0 | 14.8 | 0
COc1ccc(N=C2C(=Nc3ccc(OC)cc3)N(c3ccc(OC)cc3)C(=S)N2c2ccccc2)cc1 | - | - | 0 | - | 0
Cc1nc(C)c(CCNC(=O)c2ccccc2Br)s1 | - | - | 0 | - | 0
COc1cc(OC)nc(-n2ncc(Br)c(Br)c2=O)n1 | - | - | 1.6 | - | 1.4
CC(C)(C)C(=O)/C(=C\c1ccc([N+](=O)[O-])cc1)n1cncn1 | 2.1 | 2.1 | 1.4 | 0 | 1.6
CC1(C)Cc2c(c(N3CCOCC3)nc3sc4c(NCc5ccco5)nnnc4c23)CS1 | 0 | 0 | 0 | 37 | 0
CC(=O)Nc1cccc(C(=O)/C=C/c2ccc(/C=C/C(=O)c3cccc(NC(C)=O)c3)cc2)c1 | - | - | 4.2 | - | 1.8
SMILES | HUVEC inhibit | Fibroblast inh | HCT116 bCat-KO | H69AR growth 86K | PTEN del growth
COc1ccc(CCNC(=O)c2ccc3nc(-c4ccco4)c(-c4ccco4)nc3c2)cc1OC | 0 | 0 | 0 | 18 | 0
O=C(c1cc(-c2ccncc2)nc2ccc(Br)cc12)N1CCN(c2ccccn2)CC1 | 0 | 0 | 0 | 22 | 0
CCc1nc(SCC(=O)NCc2ccco2)c2c3c(sc2n1)CCCC3 | 0 | 0 | 0 | 0 | 0
O=C(O)c1ccccc1-c1ccccc1C(=O)NCCCO | 0 | 0 | 0 | 0 | 0
Cc1cc2ncn(C(=O)N3CCCCCC3)c2cc1C | 0 | 0 | 0 | 0 | 0
Cc1ccc(NC(=S)N2CCN(C3CCCCC3)CC2)cc1 | - | - | 0 | - | 0
CCc1nnc(NC(=O)c2cccc(C(=O)Nc3nnc(CC)s3)n2)s1 | 3.7 | 4.8 | 5.0 | 3.7 | 2.2
COc1cc2oc3ccccc3c2cc1N(CC(=O)N1CCCCC1)S(=O)(=O)c1ccc(C)cc1 | - | - | 0 | - | 0
COc1ccc(N2C(=O)NC3CC2(C)Oc2ccc(Br)cc23)cc1OC (stereo not drawn) | 0 | 0 | 0 | 37.7 | 0
CCn1ncc(C2=NOC(C(=O)NCC(C)C)C2)c1C (stereo not drawn) | 0 | 0 | 0 | 0 | 0
CN1CCN(c2c3c(c(C#N)c4nc5ccccc5n24)CCCC3)CC1 | 0 | 0 | - | 0 | -
N#C/C(=C/c1ccc(N2CCOCC2)o1)c1nc2ccccc2[nH]1 | 0 | 0 | 0 | 23.4 | 0
COc1cccc(CNCCc2c[nH]c3ccccc23)c1OCc1ccccc1 | - | - | 5.1 | - | 0
CC(C)Oc1cccc(-c2cc(C(=O)N3CCN(S(C)(=O)=O)CC3)c3ccccc3n2)c1 | 0 | 0 | 0 | 24 | 0
COc1cc(C(c2nnnn2C(C)(C)C)N2CCN(c3nc4ccccc4s3)CC2)ccc1O (stereo not drawn) | 0 | 0 | 0 | 9.0 | 0
O=C(CCC(=O)c1cccs1)NCC(=O)Nc1ccc(F)c(F)c1F | - | - | 0 | - | 0
O=C(Cn1nnc(-c2ccccc2NC(=O)c2cccs2)n1)Nc1ccccc1 | 0 | 0 | 0 | 15 | 0
COc1ccc(/C=C2/CCc3ccccc3C2=O)cc1OC | - | - | 0 | - | 0
CCCSc1nc(SCC(=O)NCc2ccccc2)c2c3c(sc2n1)COC(C)(C)C3 | 0 | 0 | 0 | 0 | 0
Cc1cccc(NC(=O)c2ccccc2O)c1C | 0 | 0 | 0 | 0 | 0
CCCCC(=O)/C=C/n1c(=S)oc2ccccc21 | - | - | 0 | - | 0
O=C(Nc1ccc(C(=O)OC[C@@H]2CCCN3CCCC[C@H]23)cc1)c1cccc(Br)c1 | - | - | 0 | - | 0
Cc1nc([N+](=O)[O-])c(Sc2nc3ccc([N+](=O)[O-])cc3[nH]2)n1Cc1ccccc1 | - | - | 0 | - | 0
CSc1nc2ccccc2cc1/C=C(\C#N)c1cccc(Cl)c1 | - | - | 0 | - | 0
CCOC(=O)COC(=O)c1ccc(Oc2cc(C)nc(SC)n2)cc1 | 0 | 0 | 0 | 0 | 0
SMILES | HUVEC inhibit | Fibroblast inh | HCT116 bCat-KO | H69AR growth 86K | PTEN del growth
COc1ccc(-c2csc(NC(=O)c3ccc(S(=O)(=O)N4CCc5ccccc5C4)cc3)n2)cc1 | - | - | 0 | - | 0
c1ccc(Nc2ccccn2)cc1 | 0 | 0 | 0 | 0 | 0
CNC(=O)Nc1cccc(C(F)(F)F)c1 | 0 | 0 | 0 | 0 | 0
Cc1ccc(NC(=O)COC(=O)C2(c3ccc(Cl)cc3)CCCC2)cc1 | - | - | 0 | - | 0
CC1N=C2c3ccccc3N=C(SCc3cc(=O)n4ccccc4n3)N2C1=O (stereo not drawn) | 0 | 0 | - | 0 | -
O=C(CN1CCN(C/C=C/c2ccccc2)CC1)Nc1cc([N+](=O)[O-])ccc1Cl | - | - | 0 | - | 0
COC(=O)/C=C/C(=O)Nc1cccc(C(F)(F)F)c1 | - | - | 0 | - | 0
c1ccc(-c2nc(-c3ccccn3)no2)cc1 | 0 | 0 | 0 | 0 | 0
CC(C)(C)S(=O)(=O)c1cnc2c(-c3ccc(Cl)cc3)cnn2c1N | - | - | 2.6 | - | 1.7
CC(=O)Nc1ccc(C(=O)OCC(=O)N(Cc2ccccc2)C(C)(C)C)cc1 | - | - | 0 | - | 0
CCOc1ccc(-n2c(SCC(=O)Nc3cc(C)on3)nc3c([nH]c4ccccc43)c2=O)cc1 | 0 | 0 | 0 | 0 | 0
COC(=O)CCS(=O)(=O)c1nc(-c2ccccc2)cc(C(F)(F)F)n1 | 0 | 27.5 | 0 | 1.4 | 0
COCc1cc(CN2CCN(C)CC2)c(O)c2ncccc12 | 0 | 0 | 0 | 25 | 0
